The list is not random: actives were taken first. Their share in the collection is about 4%.
XBP1 UPR activ = activators of adaptive arm of unfolded protein response (XBP1) | activation, % at 20 µM | 330,000 tested, 0.33% active | CHO-XBP1 luciferase reporter, IRE1-XBP1 UPR activation, luminescence; percent of tunicamycin response, DMSO as zero;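 active = versus positive control, 20 µM dose yields 30% or more activation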;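 also: 100% = tunicamycin at 10 µg/mL and 0% = DMSO only wells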
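Material: CHO-XBP1 cells stably carrying IRE1-XBP1-driven luciferase reporter | Medium: F12 with 10% serum | Compound dosing: 20 µM single concentration, DMSO 1% | Incubation: Overnight seeding at 37 °C, 6 h compound treatment at 37 °C | Detection: Steady-Glo luminescence read | Read-out basis: % activation of reporter signal versus tunicamycin and DMSO controls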
ABHD5 PLIN5 PPI = inhibitors of human ABHD5-perilipin-5 interaction. inhibition, % at 4 µM. 360,000 tested, 0.78% active. AID 602281. Split G. princeps luciferase complementation, luminescence, 4 h. Q00G26+Q8WTS1;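 active = inhibition above the mean inhibition across every tested compound plus 3 SD, cut at about 22% in these data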;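 also: 0% = DMSO only wells and the 100% control is not disclosed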
Target sequence (Q00G26 whole entry, looked up): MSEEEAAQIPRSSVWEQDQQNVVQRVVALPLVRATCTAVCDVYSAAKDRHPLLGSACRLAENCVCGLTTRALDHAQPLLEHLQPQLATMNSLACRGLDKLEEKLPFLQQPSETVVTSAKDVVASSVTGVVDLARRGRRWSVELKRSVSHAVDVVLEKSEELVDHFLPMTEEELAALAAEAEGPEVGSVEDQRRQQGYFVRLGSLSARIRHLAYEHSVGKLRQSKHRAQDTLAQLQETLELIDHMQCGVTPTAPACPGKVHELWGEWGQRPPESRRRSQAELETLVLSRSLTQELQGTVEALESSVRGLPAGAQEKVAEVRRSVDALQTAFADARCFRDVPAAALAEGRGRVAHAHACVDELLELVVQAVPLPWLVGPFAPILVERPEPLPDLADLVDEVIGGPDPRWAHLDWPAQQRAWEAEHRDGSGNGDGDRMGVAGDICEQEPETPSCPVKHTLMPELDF
Target sequence (Q8WTS1 whole entry, looked up): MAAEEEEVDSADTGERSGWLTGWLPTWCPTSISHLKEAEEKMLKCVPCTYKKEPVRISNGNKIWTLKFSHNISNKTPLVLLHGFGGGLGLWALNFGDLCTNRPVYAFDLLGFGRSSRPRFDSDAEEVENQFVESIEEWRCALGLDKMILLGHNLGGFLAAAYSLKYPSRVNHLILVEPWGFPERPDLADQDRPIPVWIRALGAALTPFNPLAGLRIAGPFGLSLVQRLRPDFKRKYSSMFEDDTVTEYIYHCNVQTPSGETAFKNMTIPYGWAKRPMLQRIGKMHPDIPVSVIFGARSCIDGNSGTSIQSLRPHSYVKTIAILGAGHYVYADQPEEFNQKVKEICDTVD
Mdm2-MdmX inh = inhibitors of human Mdm2/MdmX interaction; inhibition, % at 8 µM; AID 485346; O15151+Q00987; 330,000 tested, 3% active; SaOS-2 split-luciferase Mdm2/MdmX complementation, luminescence;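 active = inhibition of at least 50% at 8 µM in the primary screen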
Granule exo inh = blocks lytic granule exocytosis; inhibition, % at 10 µM; TALL-104 LAMP-1 surface exposure, flow cytometry; cells stimulated with thapsigargin and PMA; 360,000 tested, 0.66% active;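 active = inhibition above about 55%, limit read from the data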
UPR CHOP act = activators of apoptotic arm of unfolded protein response (CHOP); activation, % at 10 µM; CHO-CHOP luciferase reporter, UPR activation, luminescence; percent of tunicamycin response over DMSO baseline; 330,000 tested, 0.34% active;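 active = at 10 µM dose, activation of 40% or more, normalized to positive control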;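 also: 100% = tunicamycin at 10 µg/mL and 0% = DMSO alone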
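assay system = CHO CHOP reporter cells | amount = 500 CHO-CHOP cells per well | buffer or medium = F12 with 10% FBS | incubation = 16-18 h cell attachment, then 6 h compound exposure, 37 °C | detection = luminescence read with Steady-Glo | read-out = percent activation relative to tunicamycin control | controls = tunicamycin high control, DMSO low control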
Mdm2-MdmX conf = confirmation of human Mdm2/MdmX interaction inhibitors | shares compounds with Mdm2-MdmX inh | Mdm2-MdmX binding, luminescent assay | inhibition, % at 8 µM | 10,000 tested, 55% active | AID 489028; in the data active = inhibition above about 40%
Full FLuc ctr = full-length luciferase inhibition in Mdm2/MdmX counter-screen; shares compounds with Mdm2-MdmX inh; SaOS-2 full-length luciferase counterscreen, luminescence; inhibition, % at 8 µM; 6,200 tested, 77% active;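 active = mean inhibition at 8 µM reaching about 37%, which flags the compound as non-specific, limit read from the data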;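 also: p53-null SaOS-2 cells with luciferase driven by a doxycycline-inducible promoter; compound on cells about two nights before reading with doxycycline added after day one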
Active calls of the source: *.

For CCOC(=O)c1cc2c(=O)n3ccccc3nc2n(Cc2ccco2)c1=NC(=O)c1ccc(OC)cc1OC the results were XBP1 UPR activ -1.0, ABHD5 PLIN5 PPI 9.7, Mdm2-MdmX inh 16.1, Granule exo inh 4.5 and UPR CHOP act -2.2.
For C=CCn1c(SCC(=O)Nc2ccc(O)cc2)nc2sc(C)c(C)c2c1=O the results were ABHD5 PLIN5 PPI 0.8 and Granule exo inh -4.6.
`COC(=O)c1cc(S(=O)(=O)N2CCOCC2)c(Cl)cc1N1CCOCC1` gave XBP1 UPR activ -1.0, ABHD5 PLIN5 PPI -0.8, Mdm2-MdmX inh 25.7, Granule exo inh 4.9 and UPR CHOP act -2.6.
O=C(NCCN1CCOCC1)c1ccc(Cl)c(Cl)c1 was read as XBP1 UPR activ 0.0, ABHD5 PLIN5 PPI -6.3, Mdm2-MdmX inh 10.8, Granule exo inh 3.8 and UPR CHOP act -0.6.
`CCn1c(Oc2cccc(Br)c2)nc2c1c(=O)n(C)c(=O)n2C` gave XBP1 UPR activ 2.1, ABHD5 PLIN5 PPI 1.5, Mdm2-MdmX inh 27.3, Granule exo inh 17.0 and UPR CHOP act -1.6.
For COC(=O)c1cc(=O)n(CCc2ccccc2F)c(=Nc2ccc(F)c(Cl)c2)s1 the results were XBP1 UPR activ 7.3, ABHD5 PLIN5 PPI 0.0, Mdm2-MdmX inh 73.5*, Granule exo inh -3.4, UPR CHOP act 30.2 and Mdm2-MdmX conf 12.9.
`CCn1nc(NC(=O)Cc2ccc(OC)cc2)c2cc3cc(C)ccc3nc21` gave XBP1 UPR activ 0.6, ABHD5 PLIN5 PPI -2.0, Mdm2-MdmX inh 61.7*, Granule exo inh -5.7, UPR CHOP act 3.1 and Mdm2-MdmX conf 5.0.
Screening C/C=C/Cn1c(N2CCCCCC2)nc2c1c(=O)[nH]c(=O)n2C returned XBP1 UPR activ 3.8, ABHD5 PLIN5 PPI 6.3, Mdm2-MdmX inh 1.8, Granule exo inh 0.8 and UPR CHOP act -0.6.
O=C(N/N=C\c1ccc([N+](=O)[O-])s1)C1COc2ccccc2O1 (stereo not given) was read as XBP1 UPR activ -1.6, ABHD5 PLIN5 PPI 0.0, Mdm2-MdmX inh 51.2*, Granule exo inh 1.2, UPR CHOP act 2.2, Mdm2-MdmX conf 55.1* and Full FLuc ctr 87.3*.
CCc1cccc(N=c2c([N+](=O)[O-])nn(-c3ccc(Cl)cc3)n2O)c1 was read as XBP1 UPR activ 4.1, ABHD5 PLIN5 PPI -4.1, Mdm2-MdmX inh 7.9, Granule exo inh -1.8 and UPR CHOP act -0.2.
Cc1cc(OCC(=O)Nc2ccccn2)c2c(C)c(C)c(=O)oc2c1 was read as XBP1 UPR activ 0.2, ABHD5 PLIN5 PPI 1.4, Mdm2-MdmX inh 52.4*, Granule exo inh 0.8, UPR CHOP act 6.3 and Mdm2-MdmX conf -4.5.
`CCCC(=O)NC(c1ccccc1Cl)c1ccc2cccnc2c1O` (stereo not given) gave XBP1 UPR activ 1.5, ABHD5 PLIN5 PPI 13.6, Mdm2-MdmX inh 86.8*, Granule exo inh 16.3, UPR CHOP act 14.9, Mdm2-MdmX conf 88.8* and Full FLuc ctr 53.0*.
`CCc1[nH]nc(C(=O)NC2CCCc3c2cnn3-c2cc(C)cc(C)c2)c1C` (stereo not given) gave XBP1 UPR activ -1.7, ABHD5 PLIN5 PPI -0.7, Mdm2-MdmX inh 76.4*, Granule exo inh -0.7, UPR CHOP act 4.0, Mdm2-MdmX conf 81.1* and Full FLuc ctr 95.2*.
For CC(C(=O)N1CCCC1)N1CCN(S(=O)(=O)c2ccc(OC(F)(F)F)cc2)CC1 (stereo not given) the results were XBP1 UPR activ 1.0, ABHD5 PLIN5 PPI 18.0, Mdm2-MdmX inh -6.6, Granule exo inh 9.5 and UPR CHOP act -0.2.
For c1ccc2c(NCCCN3CCOCC3)c3ccccc3nc2c1 the results were XBP1 UPR activ 1.2, Mdm2-MdmX inh 84.5*, UPR CHOP act 2.5, Mdm2-MdmX conf 79.4* and Full FLuc ctr 5.5.
`CCN(CC)C(=O)CSc1ncnc2c(-c3ccc(OC)cc3)nsc12` gave XBP1 UPR activ -0.4, Mdm2-MdmX inh -16.0 and UPR CHOP act 2.1.
Screening COc1cccc(NC(=O)CN(C)C(=O)c2c(-c3ccccc3)noc2C)c1 returned XBP1 UPR activ -3.4, ABHD5 PLIN5 PPI -0.1, Mdm2-MdmX inh 20.2, Granule exo inh 4.9 and UPR CHOP act 1.0.
Cn1c(=O)c2c(SCC(=O)Nc3ccccc3F)nc(C3CC3)nc2n(C)c1=O was read as XBP1 UPR activ 6.9, ABHD5 PLIN5 PPI -0.1, Mdm2-MdmX inh 79.4*, Granule exo inh -2.3, UPR CHOP act 0.3 and Mdm2-MdmX conf 16.6.
CCCC(=O)NC(c1ccc(C(C)C)cc1)c1ccc2cccnc2c1O (stereo not given) was read as XBP1 UPR activ -1.6, ABHD5 PLIN5 PPI 8.2, Mdm2-MdmX inh 80.3*, Granule exo inh 9.2, UPR CHOP act 1.7, Mdm2-MdmX conf 88.1* and Full FLuc ctr 21.2.
Cc1ccc(C(=O)NC(=S)Nc2cc(C(F)(F)F)ccc2Cl)cc1 was read as XBP1 UPR activ 7.1, ABHD5 PLIN5 PPI -4.7, Mdm2-MdmX inh 55.1*, Granule exo inh 0.5, UPR CHOP act 0.6 and Mdm2-MdmX conf -13.9.
Screening Cc1cccc(NC(=O)c2cc3c([nH]c4ccccc43)c(C)n2)c1C returned XBP1 UPR activ 6.2, ABHD5 PLIN5 PPI 1.0, Mdm2-MdmX inh 65.8*, Granule exo inh 7.4, UPR CHOP act 5.3 and Mdm2-MdmX conf 3.4.
`CC(=O)NC(c1ccc(Cl)cc1)c1ccc2cccnc2c1O` (stereo not given) gave ABHD5 PLIN5 PPI 10.7 and Granule exo inh -0.2.
`COc1cc(C(=O)Nc2ccc3c(c2)Cc2ccccc2-3)cc(OC)c1OC` gave XBP1 UPR activ 3.9, ABHD5 PLIN5 PPI -1.1, Mdm2-MdmX inh 47.5, Granule exo inh -1.4 and UPR CHOP act 1.8.
`COc1ccc(C(=O)Nc2ccc(OCC(F)(F)C(F)F)c(C(F)(F)F)c2)cc1OC` gave XBP1 UPR activ -1.5, ABHD5 PLIN5 PPI -10.7, Mdm2-MdmX inh 23.9, Granule exo inh 1.2 and UPR CHOP act 3.8.
CC(C)c1cc(C(=O)NC2CCCc3c2cnn3-c2ccccc2F)no1 (stereo not given) was read as XBP1 UPR activ -4.3, ABHD5 PLIN5 PPI -8.2, Mdm2-MdmX inh 89.7*, Granule exo inh -0.2, UPR CHOP act 1.1, Mdm2-MdmX conf 76.7* and Full FLuc ctr 29.3.
For O=C(NCCN1C(=O)S/C(=C\c2ccc(Cl)cc2Cl)C1=O)C1=COCCO1 the results were XBP1 UPR activ 2.4, ABHD5 PLIN5 PPI 2.3, Mdm2-MdmX inh 6.8, Granule exo inh -5.8 and UPR CHOP act -0.2.
Screening CCCCOC(=O)Nc1ccc(C(=O)OC)cc1 returned XBP1 UPR activ 5.6, ABHD5 PLIN5 PPI -2.7, Mdm2-MdmX inh -37.4, Granule exo inh 0.4 and UPR CHOP act 5.3.
`Cc1ccc(F)cc1NC(=O)Cc1ncc(C(F)(F)F)cc1Cl` gave XBP1 UPR activ 1.5, ABHD5 PLIN5 PPI -0.3, Mdm2-MdmX inh -25.2, Granule exo inh 0.1 and UPR CHOP act -0.9.
